Paper PMC7381488 (EBioMedicine, 2020)
“Also recorded” adds a separate entry of the source. Where two headings read alike, the source gives them in different places. Values belong to the compound of their own block, whether it stands above or below them.

Columns and labels:
[1] = format: in vivo, rhesus macaques; settings: 30 mg/kg EVG + 30 mg/kg COBI vs 50 mg/kg EVG alone, macaques
[2] = Drug concentrations in rectal tissues of macaques 24h after oral dosing; format: in vivo; settings: for rectal tissue concentration, macaques compared with humans: p=0•43 (EVG), p=0•073 (FTC), p=1 (TFV)
Method in brief: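 Macaques received one oral gavage solution (20 mg/kg FTC, 1•5 mg/kg TAF, 30 mg/kg EVG, 30 mg/kg COBI) in 65% PEG 400/20% TPGS/15% phosphate buffer pH 8. Mucosal biopsies were taken about 5-6 cm above the anal aperture 24 h post-dose: FTC/EVG in 12 animals, TFV-DP/FTC-TP in 4. Analysis was by HPLC-MS/MS or LC-MS-MS. Median biopsy weight was 0•037 g. Comparison with humans used the Wilcoxon rank sum test.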

[3] = macaques, cited from earlier work
[4] = format: in vivo, macaques
Method in brief: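 PEP arms were dosed by oral gavage at +2h (n=5), +6h (n=6), +24h (n=6) or +24h/+48h (n=6) after rectal SHIV162P3 exposure. Dosing and challenge recurred every two weeks for up to 8 exposures. PBMC TFV-DP and FTC-TP were measured at each subsequent challenge, 2 weeks after dosing, and reported as medians. Values below LLOQ were set to 10 fmol/10^6 cells.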

[5] = Intracellular TFV-DP and FTC-TP in PBMCs of macaques after a single oral dose; format: in vivo; settings: for peak intracellular concentration in PBMCs: macaques n=4, 20 mg/kg FTC, 1•5 mg/kg TAF, 30 mg/kg EVG/COBI oral, at 24h, median [range]; for time of peak in PBMCs: macaques, single oral dose
Method in brief: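 Four macaques were gavaged once with FTC 20 mg/kg, TAF 1•5 mg/kg, EVG 30 mg/kg and COBI 30 mg/kg in PEG 400/TPGS/phosphate buffer vehicle. PBMCs were sampled over time and lysed in cold 80% methanol, then stored at -80C. TFV-DP and FTC-TP were measured by LC-MS-MS, with LLOQs of 100 and 500 fmol/sample respectively.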

[6] = format: in vivo, humans; settings: for peak intracellular concentration in PBMCs: humans n=7, single Genvoya tablet (200 mg FTC/10 mg TAF/150 mg EVG/150 mg COBI), at 4h, median [range]; for time of peak in PBMCs: humans, single Genvoya tablet
Method in brief: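 Seven HIV-negative men took a single oral tablet (200 mg FTC/10 mg TAF/150 mg EVG/150 mg COBI), with PBMCs collected at each time point. Cells were lysed in cold 80% methanol and stored at -80C. TFV-DP and FTC-TP were quantified by LC-MS-MS, with LLOQ 100 fmol/sample for TFV-DP and 500 fmol/sample for FTC-TP.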

[7] = Drug concentrations in rectal tissues of humans 24h after a single tablet; format: in vivo
Method in brief: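 Seven HIV-negative men aged 18-49 each took one observed oral tablet (200 mg FTC/10 mg TAF/150 mg EVG/150 mg COBI). Rectal biopsies were taken 24 h later. TFV, FTC and EVG were measured by HPLC-MS/MS against a 0•5-2000 ng/mL human-plasma standard curve (LLOQ 10 ng/mL). Intracellular TFV-DP and FTC-TP were measured by LC-MS-MS. Median biopsy weight for extracellular drugs was 0•020 g.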

[8] = test system: virus; settings: added between 6 and 10 h after virus exposure; cited from earlier work

increase of plasma Cmax and AUC0-24h by co-administration of COBI [1]: about 4 fold
rectal tissue concentration, macaques compared with humans ([2]; 24h after dosing): similar
Structure (SMILES): COc1cc2c(cc1Cc1cccc(Cl)c1F)c(=O)c(C(=O)O)cn2[C@H](CO)C(C)C [EVG, elvitegravir]
plasma AUC0-24h of EVG without a booster ([3]; 50 mg/kg EVG oral, no COBI): 4000 ngxh/ml
plasma Cmax of EVG without a booster ([3]; 50 mg/kg EVG oral, no COBI): 280 ng/mL
time in secretions above the protein-adjusted 95% inhibition concentration ([3]; single oral dose, rectal and vaginal secretions): > 48 h
EVG concentration in rectal secretions relative to plasma ([3]; single oral dose): 694 fold
EVG concentration in vaginal secretions relative to plasma ([3]; single oral dose): 114 fold

rectal tissue concentration, macaques compared with humans ([2]; 24h after dosing): similar
Structure (SMILES): Nc1nc(=O)n([C@@H]2CS[C@H](CO)O2)cc1F [FTC, emtricitabine]

residual level in PBMCs at the time of virus challenges ([4]; PEP arms): did not detect any residual FTC-TP
detection in rectal tissue ([2]; macaques, 24h after dosing): mostly undetectable
peak intracellular concentration in PBMCs [5]: 1737 [1153–3523] fmols/10^6 cells
time of peak in PBMCs [5]: 24 h
peak intracellular concentration in PBMCs [6]: 4215 [3630–7,150] fmols/10^6 cells
time of peak in PBMCs [6]: 4 h
detection in rectal tissue ([7]; 24h after dosing): mostly undetectable
Structure (SMILES): Nc1nc(=O)n([C@@H]2CS[C@H](COP(=O)(O)OP(=O)(O)OP(=O)(O)O)O2)cc1F [FTC-TP]

Structure (SMILES): Cc1nnc(C(=O)NC(C)(C)c2nc(C(=O)NCc3ccc(F)cc3)c(O)c(=O)n2C)o1 [RAL, raltegravir]
post-infection inhibition in culture [8]: high post-infection inhibition

rectal tissue concentration, macaques compared with humans ([2]; 24h after dosing): similar
Structure (SMILES): C[C@H](Cn1cnc2c(N)ncnc21)OCP(=O)(O)O [TFV, tenofovir]

median intracellular level in rectal tissue ([2]; macaques, 24h after single oral dose): 10,600 fmols/mg
peak intracellular concentration in PBMCs [5]: 746 [509–1828] fmols/10^6 cells
time of peak in PBMCs [5]: 24 h
peak intracellular concentration in PBMCs [6]: 299 [121–523] fmols/10^6 cells
time of peak in PBMCs [6]: 4 h
median intracellular level in rectal tissue ([7]; 24h after single Genvoya tablet): 17,100 fmols/mg of tissue
Structure (SMILES): C[C@@H](Cn1cnc2c(N)ncnc21)OCP(=O)(O)OP(=O)(O)OP(=O)(O)O [TFV-DP]
median residual level in PBMCs at time of SHIV challenge ([4]; +2h arm): < LLOQ; also recorded: below the limit of detection
median residual level in PBMCs at time of SHIV challenge ([4]; +6h arm): < LLOQ; also recorded: below the limit of detection
